The source made the active and inactive calls. No cut-off for these calls is given here.

The nature of data set [1]: Cytotoxicity against mouse 3T3-F442A cells at 6 uM after 8 days by trypan blue staining.
Data set [2] is filed under the species Mus musculus. The data set can be described thus: Induction of preadipocyte differentiation in mouse 3T3-F442A cells assessed as triglyceride accumulation at 0.1 uM after 9 days by oil red O staining relative to control. The format is functional, cell-based. A digest of the protocol: (§1)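 Drug was present while 3T3-F442A cells differentiated. On day 9 cells were fixed in 10% formalin and stained with 0.0021% (wt/vol) Oil red O in 60% isopropanol. Cells were dried, dye extracted with 100% isopropanol, and fluorescence read at 495 nm. Data are from three independent experiments, Mann-Whitney U test versus control.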

Data set [3] in a line: Antiproliferative activity against mouse 3T3-F442A cells assessed as [3H]thymidine incorporation at 6 uM. In kind it is functional.
For data set [4], the system named is 3T3-F442A. Description: Induction of preadipocyte differentiation in mouse 3T3-F442A cells assessed as PPARgamma mRNA expression on day 4 by RT-PCR analysis.
Data set [5] has as its system 3T3-F442A (Mus musculus). The description is as above.
For a further data set, the system named is Homo sapiens. The data set can be described thus: Antiproliferative activity against human subcutaneous preadipocyte assessed as [3H]thymidine incorporation at 6 uM. In kind it is functional. A digest of the protocol:
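Primary human subcutaneous preadipocytes (collagenase-digested abdominal fat, kept in DMEM-Ham's F-12 1:1 with 10% FBS and 172 µM ascorbate 2-phosphate) were given drug or vehicle for 24 h. [3H]thymidine was then added for a further 24 h, and cells were filter-harvested and counted by beta counter (cpm). There were 4 to 16 replicates per experiment, in at least 3 independent experiments.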
(In general: Incorporation of labelled thymidine or its analogues reports DNA synthesis.)

The nature of data set [6]: Antiproliferative activity against mouse 3T3-F442A cells assessed as [3H]thymidine incorporation at 3 uM. The format is functional.
The species entered for data set [7] is Mus musculus. The data set can be described thus: Antiproliferative activity against mouse 3T3-F442A cells assessed as mtDNA depletion. In kind it is functional, cell-based.
Data set [8] can be described thus: Cytotoxicity against mouse 3T3-F442A cells at 1 uM after 8 days by trypan blue staining.
The species named for data set [9] is Mus musculus. The data set can be described thus: Antiproliferative activity against mouse 3T3-F442A cells assessed as [3H]thymidine incorporation at 0.1 uM. In kind it is functional, cell-based.
Data set [10] is filed under the species Mus musculus. The data set can be described thus: Antiproliferative activity against mouse 3T3-F442A cells assessed as [3H]thymidine incorporation. The format is functional, cell-based.
The species entered for data set [11] is Mus musculus. Description: Induction of adipocyte differentiation in mouse 3T3-F442A cells assessed as triglyceride accumulation at 6 uM on day 9 by oil red O staining relative to control. In kind it is functional, cell-based. The method, boiled down:
(§2)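 Drug was added to 3T3-F442A cells only after clonal expansion was complete. On day 9 cells were fixed in formalin and stained with 0.0021% Oil red O in 60% isopropanol. Dye was extracted with 100% isopropanol and fluorescence read at 495 nm. Data are from four independent experiments, ANOVA with Bonferroni versus control.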

For data set [12], the species on record is Mus musculus. The data set can be described thus: Induction of adipocyte differentiation in mouse 3T3-F442A cells assessed as triglyceride accumulation at 1 uM on day 9 by oil red O staining relative to control. The format is functional, cell-based. A digest of the protocol: as §2
Data set [13] is filed under the species Mus musculus. The data set can be described thus: Induction of preadipocyte differentiation in mouse 3T3-F442A cells assessed as triglyceride accumulation at 3 uM after 9 days by oil red O staining relative to control. In kind it is functional, cell-based. The method, boiled down:
as §1

For data set [14], the species on record is Mus musculus. Description: Induction of adipocyte differentiation in mouse 3T3-F442A cells assessed as C/EBPalpha mRNA expression on day 6 by RT-PCR analysis. In kind it is functional, cell-based.
The nature of data set [15]: Antiproliferative activity against mouse 3T3-F442A cells assessed as [3H]thymidine incorporation at 180 uM. The format is functional.
The species named for data set [16] is Mus musculus. Description: Induction of preadipocyte differentiation in mouse 3T3-F442A cells assessed as triglyceride accumulation at 6 uM after 9 days by oil red O staining relative to control. The format is functional, cell-based. The method, boiled down: as §1
A short description of data set [17]: Antiproliferative activity against mouse 3T3-F442A cells assessed as [3H]thymidine incorporation at 1 uM. The format is functional.
For data set [18], the system named is 3T3-F442A. Description: Induction of preadipocyte differentiation in mouse 3T3-F442A cells assessed as C/EBPalpha mRNA expression on day 6 by RT-PCR analysis.
Data set [19] relates to 3T3-F442A (Mus musculus). Described as above.
For data set [20], the species on record is Mus musculus. The data set can be described thus: Induction of preadipocyte differentiation in mouse 3T3-F442A cells assessed as adiponectin mRNA expression on day 9 by RT-PCR analysis. The format is functional, cell-based. A digest of the protocol:
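3T3-F442A preadipocytes were exposed to drug or vehicle from day −7, induced on day 0 and differentiated to day +9, when RNA was taken. Adiponectin mRNA was measured by real-time RT-PCR (42 cycles, 94/55/72°C) against transferrin receptor as calibrator. RNA and cDNA were pooled; there were three independent experiments with triplicate PCR each.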

For data set [21], the species on record is Mus musculus. Description: Induction of adipocyte differentiation in mouse 3T3-F442A cells assessed as PPARgamma mRNA expression on day 6 by RT-PCR analysis. In kind it is functional, cell-based.

In the case of `Cc1cn([C@H]2C[C@H](N=[N+]=[N-])[C@@H](CO)O2)c(=O)[nH]c1=O` [ZIDOVUDINE], the Activity entry in data set [1] is “Non-toxic”; in data set [3], 30%; in [6], 30%; in [8] it was “Non-toxic”; in data set [15], 30%; in data set [17] it was 30%. The result in the data set listed under Mus musculus [2], in the data set listed under Mus musculus [7], in the data set filed under Mus musculus [9], in the data set listed under Mus musculus [11], in the data set filed under Mus musculus [12] and in the data set listed under Mus musculus [13] was inactive. Further, the outcome in the data set filed under Mus musculus [14] and in the data set filed under Mus musculus [21] was inactive. Besides, the result in the data set with 3T3-F442A [4], in the data set with 3T3-F442A (Mus musculus) [5], in the data set on Homo sapiens, in the data set filed under Mus musculus [10], in the data set listed under Mus musculus [16] and in the data set on 3T3-F442A [18] was Active. Moreover, the result in the data set on 3T3-F442A (Mus musculus) [19] and in the data set filed under Mus musculus [20] was Active.

Values taken from ChEMBL document CHEMBL1629547, “Zidovudine impairs adipogenic differentiation through inhibition of clonal expansion” (Antimicrob Agents Chemother, 2008).
